From PubChem
Hits are enriched below; roughly 2.1% of the tested compounds scored in any of these assays.
HCV NS3 hel inh – inhibitors of HCV NS3 helicase, primary screen, biochemical, Cy5 molecular beacon fluorescence; NS3 helicase DNA unwinding; Hepatitis C virus NS3 helicase; hit rate 0.56% among 290,000; inhibition, % at 10.9 µM; AID 1800, 2009;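 active means inhibition above the mean of all tested compounds plus 3 SD, set per campaign, cut at about 35% in these data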;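 further: 0% = DMSO wells and 100% = thioflavine S control wells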
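Test system: hepatitis C virus NS3 helicase domain fragment enzyme. Also added: annealed dual-labelled DNA beacon duplex, ATP-started. Timing: 60 min unwinding reaction at 25 °C after ATP addition. Technique: Cy5 fluorescence. Measure: % inhibition of unwinding.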
EBNA-1 inh – EBNA-1 DNA-binding inhibitors, primary screen, biochemical, fluorescence polarization | hit rate 0.34% among 300,000 | inhibition, % at 14.8 µM; in the data active means inhibition above about 28%
MLLE-PAM2 inh – inhibitors of PABP1 MLLE–PAM2 peptide binding, primary screen, biochemical, fluorescence polarization, FITC-PAM2, GST-MLLE; hit rate 0.36% among 360,000; inhibition, % at 20 µM; in the data active means inhibition above about 35%, passing the limit was not always enough;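 further: plate controls were DMSO wells with GST-MLLE for no effect and wells lacking GST-MLLE protein for full effect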
PABP polyA inh – PABP poly(A) RNA binding inhibitors, primary screen, biochemical, fluorescence polarization, uHTS; inhibition, % at 35 µM; Polyadenylate-binding protein 1 (Homo sapiens), P11940; AID 2014, 2009; hit rate 1% among 290,000;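 further: calls also rest on retests at 20 µM and on dose response follow-up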
eIF4H inh – human eIF4H binding inhibitors, primary screen, translation initiation inhibitor project, biochemical, uHTS, fluorescence polarization. hit rate 0.94% among 290,000. Eukaryotic translation initiation factor 4H (Homo sapiens), Q15056. AID 2012, 2009. eIF4H fluorescence polarization binding assay. inhibition, % at 35 µM;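 further: calls also rest on retests at 20 µM and on dose response follow-up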
ZTA DNA inh – blocks Epstein-Barr virus ZTA, an EBNA-1 counter-screen. AID 2234. inhibition, % at 11 µM. hit rate 0.15% among 320,000. ZTA-DNA binding, fluorescence polarization; in the data active means inhibition above about 33%
Target sequence (P03206 whole entry, looked up): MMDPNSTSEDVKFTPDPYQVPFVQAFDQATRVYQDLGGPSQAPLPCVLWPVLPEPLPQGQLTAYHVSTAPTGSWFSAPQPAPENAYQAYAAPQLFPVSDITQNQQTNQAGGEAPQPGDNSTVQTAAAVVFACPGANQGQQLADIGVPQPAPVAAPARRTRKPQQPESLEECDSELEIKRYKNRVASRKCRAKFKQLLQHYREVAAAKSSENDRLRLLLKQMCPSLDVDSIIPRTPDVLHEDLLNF
* = called active by the depositor; ? = inconclusive; · = not tested or not shown; + = active, no number. Unless noted, how the calls were made is not given here.

SMILES	HCV NS3 hel inh	EBNA-1 inh	MLLE-PAM2 inh	PABP polyA inh	eIF4H inh	ZTA DNA inh
O=C(N/N=C1\C(=O)c2cccc3cccc1c23)c1ccc(O)cc1	10.5	-1.3	-8.5	28.8	28.3	-6.2
CC1CC(C)(C)NC(=S)N1CCCC(=O)Nc1ccc(Cl)cc1 (stereo not given)	-15.0	-10.2	-93.1	84.7*	+	-0.2
C=CCNC(=O)CSc1nnc(-c2ccccn2)n1Cc1ccccc1	-13.7	1.2	4.8	52.5*	?	0.8
O=C1SCCC1NS(=O)(=O)c1ccccc1[N+](=O)[O-] (stereo not given)	15.7	-12.5	6.2	13.3	-2.7	-20.4
O=C(NCc1cccc(Cl)c1)NC(=O)c1csc([N+](=O)[O-])c1	4.0	-1.9	3.1	12.7	3.8	9.8
CC(C)C[C@H](NC(=O)NCc1ccc(F)cc1)C(=O)O	-2.6	4.3	-3.1	20.9	-5.4	16.7
CSc1sc(C)cc1C1C(C#N)=C(N)N(c2cccnc2)C2=C1C(=O)CC(C)(C)C2 (stereo not given)	-8.9	2.1	-1.8	10.9	-7.1	0.7
CC[N+](C)(CC)CCC/C(=N/O)C(O)(c1ccccc1)c1ccccc1	4.7	-4.8	-87.1	·	·	-3.5
Nc1nn(S(=O)(=O)c2ccccc2)cc1-c1cccc([N+](=O)[O-])c1	1.3	7.2	9.6	76.1*	+	-3.1
Cc1nc(N2CCN(c3ccccn3)CC2)c2c(C)c(C(=O)N3CCN(c4cccc(Cl)c4)CC3)sc2n1	-26.0	-4.6	0.0	9.1	3.2	-0.2
CCc1c(C)sc(NC(=O)CC#N)c1C#N	28.2	0.6	-15.8	86.7*	73.9*	5.2
NC1=NC[C@H](c2ccccc2)N1CCc1cc(C(F)(F)F)cc(C(F)(F)F)c1	·	6.8	0.9	16.0	-3.7	9.7
CC(=O)Oc1ccc2c(=O)c(Oc3ccccc3)coc2c1OC(C)=O	22.2	-7.0	4.0	2.0*	98.2*	-1.9
CCCCCCC(=O)N(O)C1CC(=O)N(c2ccc(Cl)cc2)C1=O (stereo not given)	4.0	-8.0	22.6	4.1	-11.6	8.4
CC1=NN(c2ccc(Cl)c(C(=O)O)c2)C(=O)/C1=C\c1ccc(-c2ccc(C(=O)O)cc2)o1	0.3	·	15.8	10.7	51.8*	·
COC(=O)c1ccc(CC(=O)c2c(C)cc(O)cc2O)o1	34.9	-8.2	1.0	51.1*	79.9*	-3.7
Nc1c(/C=C2/C=CC(=O)C(O)=C2)c(=O)nc2sc(CC(=O)N3CCCC3)nn12	3.4	7.0	-33.6	21.8*	55.2*	6.1
O=C1NC(=S)SC1=Cc1ccc2c(c1)OCO2	·	·	4.7	·	·	·
Cc1ccc(Cl)cc1N1CCN(C(=O)CCS(=O)(=O)c2cccc3nonc23)CC1	6.1	-11.9	-9.4	-0.5	2.3	-4.7
Cc1cc(/C([O-])=C(/C(=S)Nc2ccc(F)cc2)[n+]2ccccc2)c(C)n1-c1ccc(F)cc1	35.0	-0.7	-23.2	32.5	66.7*	0.8
COCc1ccc(-c2ccc3c(c2)c(C#Cc2ccsc2)c(-c2cc(OC)cc(OC)c2)n3C)cc1	·	·	-6.5	·	·	-4.7
CCCCCNc1nc(NCCCO)c(C#N)c2c1CN(C)CC2	0.9	-11.0	18.9	119.8	127.2	-17.2
Cc1ccc(S(=O)(=O)Nc2cc(C)c(O)c(Sc3n[nH]c(C)n3)c2)cc1	-3.9	-3.9	42.1*	2.4	12.5	12.8
CC1(OC(=O)c2cccs2)C(=O)C=C2C=C3CCCN3C=C2C1=O (stereo not given)	·	4.6	-0.2	83.7*	94.9*	10.5
CCOn1c(=O)c(-c2cc3ccccc3o2)[n+]([O-])c2ccccc21	2.3	12.8	-5.8	35.0	45.3	5.7
SMILES	HCV NS3 hel inh	EBNA-1 inh	MLLE-PAM2 inh	PABP polyA inh	eIF4H inh	ZTA DNA inh
NC(N)=N/N=C/c1ccc(OS(=O)(=O)c2ccccc2)cc1	-62.2	-4.5	-14.4	77.0	+	3.0
O=C1C([N+](=O)[O-])=C(O)c2cccc3cccc1c23	24.0	·	·	56.7*	85.3*	·
Cc1cccc(N(CC(O)CN2CCOCC2)S(=O)(=O)c2ccccc2)c1 (stereo not given)	-5.0	-10.2	-10.4	-7.5	-7.5	-18.0
COc1ccc(C(=O)NC(=S)Nc2ccc(S(=O)(=O)Nc3cc(OC)nc(OC)n3)cc2)cc1	-1.9	-5.6	21.6	13.9	-10.8	1.3
CN(Cc1ccccc1)C(=O)c1[nH]cnc1C(=O)N[C@@H](CCCCNC(=O)OC(C)(C)C)C(=O)OC(C)(C)C	-12.0	13.7	3.5	5.1*	84.5*	-0.3
O=C(CSc1nc2ccccc2c(=O)n1-c1ccccc1)c1c[nH]c2ccccc12	5.1	37.2*	0.9	9.2	-1.3	-1.9
O=C1C=CC(=O)c2c(O)c(N3CCN(CCO)CC3)c(Cl)c(O)c21	·	·	91.3*	·	·	·
CCN(CC)S(=O)(=O)c1cccc(C(=O)N/N=C/c2cccc(O)c2O)c1	45.5*	3.8	10.3	?	?	-14.0
CC(C)OC(=O)CC(=O)CSc1nc(-c2ccc(F)cc2)cc(-c2ccccc2)c1C#N	7.9	13.8	20.4	19.4*	87.6*	-6.3
CCN1C(=O)/C(=C2\SC(=S)N(c3c(C)n(C)n(-c4ccccc4)c3=O)C2=O)c2ccccc21	-1.2	5.8	44.2*	4.4	0.1	2.0
COCc1cc(C)nc(SCC(=O)Oc2ccccc2)c1C#N	-2.3	-8.1	3.6	12.8	8.3	6.9
O=C(O)c1cccc(-n2cccc2/C=C2/NC(=O)N(c3cccc(Cl)c3)C2=O)c1	32.0	-7.8	-66.7	81.0*	96.6*	-5.4
COc1ccc(/C=N/Nc2nc3ccccc3c(=O)n2-c2ccccc2)cc1OC	0.9	-5.6	-12.1	3.9	-5.3	8.4
O=C1Nc2ccccc2SC(c2ccccc2)C1O (stereo not given)	19.1	-2.5	-3.1	49.5*	?	-2.2
COCC(=O)N(C)[C@H]1C[C@H]2c3cc(N4CCN(C)CC4)ccc3CCN2C(=O)[C@H]1[C@H](C)O	·	·	-10.5	·	·	·
C1CN(CC2COC(CN3CCOCC3)CO2)CCO1 (stereo not given)	·	·	1.9	·	·	·
CC(C)(C)c1ccc(/C([O-])=C(/C(=S)NCc2ccco2)[n+]2ccccc2)cc1	14.2	17.4	·	59.6*	31.8*	-7.0
CCOC(=O)c1cnc(-n2[nH]c(C)cc2=O)[nH]c1=O	13.7	-4.8	-5.4	+	99.8*	-9.4
COc1cc(/C=C(\C#N)C(=O)NCC2CCCO2)ccc1OC(=O)c1ccco1 (stereo not given)	·	·	-3.8	·	·	3.1
Cc1ccsc1C(=O)OCC(=O)c1ccc[nH]1	·	·	-9.4	·	·	1.2
O=C1CC(=O)OC(c2ccc([N+](=O)[O-])cc2)O1	·	·	18.8	·	·	·
COc1ccc(NS(=O)(=O)c2ccc(NC(=S)NC(=O)c3cccc(F)c3)cc2)nn1	16.0	-2.3	37.9*	4.9	-1.7	11.6
